Key:
Format in all cases: functional
Cavia porcellus [1] = species on record: Cavia porcellus; experiment: Effect on guinea pig T cell proliferation was ested by measuring the incorporation of (+/)-[3H]thymidine uptake at the concentration of 100 uM
Outline: (§1)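 Strain 2 female guinea pigs were immunized with 100 μg OVA in CFA split over the footpads. At day 14 they received mineral oil ip, and the exudate was collected 4 days later. T cells were enriched on nylon wool. 2×10^5 cells per well were cultured with 10% irradiated (2100 rads) exudate cells, OVA (10 μg/mL) and compound, for 72 h at 37 °C in 5% CO2. [3H]thymidine (1 μCi) was added 18-24 h before harvest. Triplicate wells; mean Δcpm ± SD.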

Cavia porcellus [2] = species on record: Cavia porcellus; experiment: Effect on guinea pig T cell proliferation was tested by measuring the incorporation of [3H]-thymidine uptake at the concentration of 0 uM; outline: as §1
Cavia porcellus [3] = species on record: Cavia porcellus; experiment: Inhibitory activity against [3H]thymidine uptake by cinnamyl 1-thioglycosides in guinea pig T cell proliferation; settings: Cavia porcellus, T-cell, 72 h; outline: as §1
Cavia porcellus [4] = species on record: Cavia porcellus; experiment: Effect on guinea pig T cell proliferation was tested by measuring the incorporation of [3H]thymidine uptake at the concentration of 10 uM; outline: as §1
Cavia porcellus [5] = species on record: Cavia porcellus; experiment: Effect on guinea pig T cell proliferation was tested by measuring the incorporation of [3H]thymidine uptake at the concentration of 1000 uM; outline: as §1
Cavia porcellus [6] = species on record: Cavia porcellus; experiment: Effect on guinea pig T cell proliferation was tested by measuring the incorporation of [3H]thymidine uptake at the concentration of 500 uM; outline: as §1
Cavia porcellus [7] = species on record: Cavia porcellus; experiment: Effect on guinea pig T cell proliferation was tested by measuring the incorporation of [3H]thymidine uptake at the concentration of 750 uM; outline: as §1
Cavia porcellus [8] = species on record: Cavia porcellus; experiment: Effect on guinea pig T cell proliferation was tested by measuring the incorporation of [3H]thymidine uptake at the concentration of 250 uM; outline: as §1
Cavia porcellus [9] = species on record: Cavia porcellus; experiment: [3H]-Thymidine uptake was determined by liquid scintillation spectroscopy in ovalbumin (OVA) pulsed compound 2 treated Macrophages
Outline: (§2)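 Guinea pig PELs and irradiated (2100 rads) exudate macrophages were each preincubated with compound (1 mM or 500 μM, depending on agent) for 18 h at 37 °C, then washed. Macrophages were pulsed with OVA 100 μg/mL for 1 h at 37 °C and washed. Cells were viability-adjusted by trypan blue and mixed, with or without OVA 10 μg/mL. Culture ran 72 h at 37 °C with [3H]thymidine read by scintillation, as mean Δcpm × 10^-3.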

Cavia porcellus [10] = species on record: Cavia porcellus; experiment: [3H]thymidine uptake was determined by liquid scintillation spectroscopy in ovalbumin pulsed Macrophages
Outline: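 Pretreatment protocol. Strain 2 female guinea pigs immunized with OVA in CFA (100 μg OVA; 0.1 mL/foot); mineral oil given ip at day 14, peritoneal exudate collected 4 days later. Nylon-wool-enriched T cells (PELs) and irradiated (2100 rads) exudate macrophages each incubated with sugar derivative 18 h at 37 °C, then washed. Macrophages pulsed with OVA 100 μg/mL for 1 h at 37 °C and washed. Viability adjusted by trypan blue; populations mixed and cultured 72 h at 37 °C. [3H]thymidine (1 μCi) added 18-24 h before harvest; read by liquid scintillation as mean Δcpm ×10^-3.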

Cavia porcellus [11] = species on record: Cavia porcellus; experiment: Inhibitory activity against [3H]thymidine uptake by cinnamyl 1-thioglycosides using guinea pig T cell proliferation assay
Cavia porcellus [12] = species on record: Cavia porcellus; experiment: Effect on guinea pig T cell proliferation was tested by measuring the incorporation of [3H]-thymidine uptake at the concentration of 100 uM; outline: as §1
Cavia porcellus [13] = species on record: Cavia porcellus; experiment: [3H]thymidine uptake was determined by liquid scintillation spectroscopy in 2 pretreated OVA pulsed Macrophages plus OVA (10 ug/mL) pretreated with 500 uM 2 at 37 degree C for 18 h; outline: as §2
Cavia porcellus [14] = species on record: Cavia porcellus; experiment: [3H]thymidine uptake was determined by liquid scintillation spectroscopy in 3 treated Macrophages plus OVA (10 ug/mL); outline: as §2
Cavia porcellus [15] = species on record: Cavia porcellus; experiment: [3H]thymidine uptake was determined by liquid scintillation spectroscopy in Macrophages; outline: as §2
Cavia porcellus [16] = species on record: Cavia porcellus; experiment: [3H]thymidine uptake was determined by liquid scintillation spectroscopy in Macrophages pretreated with 500 uM 2 at 37 degree C for 18 h; outline: as §2
Cavia porcellus [17] = species on record: Cavia porcellus; experiment: [3H]thymidine uptake was determined by liquid scintillation spectroscopy in OVA pulsed Macrophages pretreated with 500 uM 2 at 37 degree C for 18 h; outline: as §2
Cavia porcellus [18] = species on record: Cavia porcellus; experiment: [3H]-Thymidine uptake was determined by liquid scintillation spectroscopy in OVA pulsed compound 2 pretreated Macrophages pretreated with 500 uM 2 at 37 degree C for 18 h; outline: as §2
Cavia porcellus [19] = species on record: Cavia porcellus; experiment: [3H]-Thymidine uptake was determined by liquid scintillation spectroscopy in compound 2 pretreated Macrophages plus OVA (ug/mL) pretreated with 500 uM 2 at 37 degree C for 18 h; outline: as §2
Cavia porcellus [20] = species on record: Cavia porcellus; experiment: [3H]thymidine uptake was determined by liquid scintillation spectroscopy in compound 2 treated Macrophages; outline: as §2
Cavia porcellus [21] = species on record: Cavia porcellus; experiment: [3H]thymidine uptake was determined by liquid scintillation spectroscopy in compound 2 treated Macrophages pretreated with 500 uM 2 at 37 degree C for 18 h; outline: as §2
Mus musculus [22] = experiment: Compound was administered intraperitoneally to mice before increase in foot-pad thickness at a dose of 10 mg/kg; settings: route intraperitoneal
Outline: (§3)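 DTH in A/J female mice (20-23 g): cyclophosphamide 200 mg/kg sc, then iv sensitization with 10^8 washed SRBC 3 days later. On day 6 after sensitization, one hind footpad challenged with 10^8 SRBC in 20 μL, the other given saline. Dosing ip or po to overnight-fasted mice 20 min before challenge. Swelling read at 24 and 48 h as antigen minus saline footpad (mm × 10), by constant-pressure caliper.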

Mus musculus [23] = experiment: Compound was administered intraperitoneally to mice before increase in foot-pad thickness at a dose of 3 mg/kg; settings: route intraperitoneal; outline: as §3
Mus musculus [24] = experiment: Compound was administered orally to mice before increase in foot-pad thickness at a dose of 10 mg/kg; settings: route oral; outline: as §3
Mus musculus [25] = experiment: Compound was administered orally to mice before increase in foot-pad thickness at a dose of 3 mg/kg; settings: route oral; outline: as §3
Mus musculus [26] = experiment: Compound was administered orally to mice before increase in foot-pad thickness at a dose of 30 mg/kg; settings: route oral; outline: as §3
Mus musculus [27] = experiment: Percent reduction in mice after oral administration 10 mg/kg; outline: as §3
Mus musculus [28] = experiment: Percent reduction in mice after intraperitoneal administration 3 mg/kg; outline: as §3
Mus musculus [29] = experiment: Percent reduction in mice after intraperitoneal administration of 30 mg/kg; outline: as §3
Mus musculus [30] = experiment: Percent reduction in mice after oral administration 3 mg/kg; outline: as §3
Mus musculus [31] = experiment: Percent reduction in mice after oral administration of 30 mg/kg; outline: as §3
Mus musculus [32] = experiment: Percent reduction in mice after intraperitoneal administration 10 mg/kg; outline: as §3
Cavia porcellus [33] = species on record: Cavia porcellus; experiment: [3H]thymidine uptake was determined by liquid scintillation spectroscopy in compound 2 pretreated OVA pulsed Macrophages plus OVA (10 ug/mL); outline: as §2
Mus musculus [34] = experiment: Compound was administered intraperitoneally to mice before increase in foot-pad thickness at a dose of 30 mg/kg; settings: route intraperitoneal; outline: as §3

Structure (SMILES): [N-]=[N+]=NCC1OC(SC/C=C/c2ccccc2)C(O)C(O)C1O (stereo not given)
- Activity (Cavia porcellus [1]): 21.1 Δcpm x10e-3
- Activity (Cavia porcellus [2]): 33.5 Δcpm x10e-3
- IC50 (Cavia porcellus [3]): 240 µM
- Activity (Cavia porcellus [4]): 21 Δcpm x10e-3
- Activity (Cavia porcellus [5]): 0.06 Δcpm x10e-3
- Activity (Cavia porcellus [6]): 2.26 Δcpm x10e-3
- Activity (Cavia porcellus [7]): 0 Δcpm x 10^-3
- Activity (Cavia porcellus [8]): 14.3 Δcpm x10e-3

Structure (SMILES): OCC1OC(SC/C=C/c2ccccc2)C(O)C(O)C1O (stereo in doubt; 2)
- Delta cpm x10e-3 (Cavia porcellus [9]): 27.8
- Delta cpm x10e-3 (Cavia porcellus [10]): 41.36
- Activity (Cavia porcellus [2]): 82.4 Δcpm x10e-3
- IC50 (Cavia porcellus [11]): 198 µM
- Activity (Cavia porcellus [4]): 95.9 Δcpm x10e-3
- Activity (Cavia porcellus [12]): 63.6 Δcpm x10e-3
- Activity (Cavia porcellus [5]): 0.18 Δcpm x10e-3
- Activity (Cavia porcellus [6]): 0.04 Δcpm x10e-3
- Activity (Cavia porcellus [7]): 0 Δcpm x 10^-3
- Delta cpm x10e-3 (Cavia porcellus [13]): 12.06
- Delta cpm x10e-3 (Cavia porcellus [14]): 14.5
- Delta cpm x10e-3 (Cavia porcellus [15]): 1.31
- Delta cpm x10e-3 (Cavia porcellus [16]): 1.16
- Delta cpm x10e-3 (Cavia porcellus [17]): 30.35
- Delta cpm x10e-3 (Cavia porcellus [18]): 14.2
- Delta cpm x10e-3 (Cavia porcellus [19]): 8.7
- Delta cpm x10e-3 (Cavia porcellus [20]): 1.89
- Delta cpm x10e-3 (Cavia porcellus [21]): 1.07
- Activity (Mus musculus [22]): 2.46 mm x10
- Activity (Mus musculus [23]): 7.3 mm x10
- Activity (Mus musculus [24]): 0.82 mm x10
- Activity (Mus musculus [25]): 0.85 mm x10
- Activity (Mus musculus [26]): 0.82 mm x10
- Reduction (Mus musculus [27]): 30%
- Reduction (Mus musculus [28]): 0%
- Reduction (Mus musculus [29]): 63%
- Reduction (Mus musculus [30]): 27%
- Reduction (Mus musculus [31]): 30%
- Reduction (Mus musculus [32]): 56%
- Delta cpm x10e-3 (Cavia porcellus [33]): 18.94
- Activity (Cavia porcellus [8]): 17.6 Δcpm x10e-3
- Activity (Mus musculus [34]): 2.07 mm x10

Source: ChEMBL document CHEMBL1123901, “Inhibition of delayed hypersensitivity reactions by cinnamyl 1-thioglycosides” (J Med Chem, 1987)
